# Assay outcomes (PubChem BioAssay)
# Scp-1 inhibitor = Scp-1 phosphatase inhibitors, primary screen, biochemical, colorimetric, uHTS | Carboxy-terminal domain RNA polymerase II polypeptide A small phosphatase 1 (Homo … | Recombinant Scp1, phosphopeptide, malachite green phosphate absorbance | inhibition, % at 20 µM | 340,000 compounds, 0.88% hits | AID 493091, 2011;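 active = inhibition above about 50% at 20 µM, limit read from the data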;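 note: plate controls were DMSO wells with enzyme for no effect and wells lacking enzyme for full effect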
# Target sequence (Q9GZU7 76-261 limits assumed): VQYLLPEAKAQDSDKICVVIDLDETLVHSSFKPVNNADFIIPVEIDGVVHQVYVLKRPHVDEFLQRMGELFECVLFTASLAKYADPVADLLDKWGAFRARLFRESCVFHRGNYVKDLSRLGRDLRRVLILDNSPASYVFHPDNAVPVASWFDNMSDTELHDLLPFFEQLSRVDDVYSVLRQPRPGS
#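 System: SCP-1 catalytic domain; Reagent: Phospho 17-mer peptide substrate; Doses: one concentration, 20 µM, with 1.0% DMSO; Incubation: 45 min room-temperature reaction, 5 min colour, 30 min stabiliser; Signal: Phosphate-binding colour reagent, absorbance read at 630 nm.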
# rCAG binder = binders of r(CAG) RNA repeats, primary screen, biochemical, fluorescence | r(CAG) RNA repeat, TO-PRO-1 dye displacement fluorescence | inhibition, % at 3 µM | 370,000 compounds, 1.3% hits | AID 651821, 2012;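 active = inhibition above the plate cutoff, the mean of all test compounds on that plate plus 3 SD, cut at about 35% in these data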;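 note: 0% = DMSO alone and 100% = 100 µM mitoxantrone as full dye displacement; higher means more dye released from RNA so lower well fluorescence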
# LMPTP inh = LMPTP phosphatase inhibitors, primary screen, biochemical, fluorescence intensity, uHTS | Low molecular weight phosphotyrosine protein phosphatase (Homo sapiens), P24666 | recombinant LMPTP-A, OMFP fluorogenic substrate | inhibition, % at 20 µM | 360,000 compounds, 0.22% hits | AID 651560, 2012;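 active = compounds that cut the enzyme signal by at least half of the control window in the single-dose screen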;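 note: plate controls were DMSO wells with enzyme plus substrate for no effect and substrate without enzyme for full effect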
#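 material = LMPTP-A | quantity = 0.625 nM enzyme | reagent = OMFP substrate, 400 µM final | buffer or medium = Bis-Tris pH 6.0, DTT, detergent | detection = endpoint fluorescence intensity from OMFP dephosphorylation | dosing = single 20 µM dose | read-out basis = % inhibition relative to no-enzyme and uninhibited control wells | control set = no-enzyme and uninhibited controls | timing = 50 min at room temperature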
# NadD block = inhibitors of S. aureus NadD, primary screen, biochemical, colorimetric, uHTS | 360,000 compounds, 0.78% hits | Nicotinate-nucleotide adenylyltransferase NadD (Staphylococcus aureus N315) | purified NadD enzyme, colorimetric absorbance read-out | inhibition, % at 20 µM | AID 602399, 2012; in the data active = inhibition above about 26%
# STEP block = STEP phosphatase inhibitors, primary screen, biochemical, fluorescence intensity, uHTS | recombinant STEP, OMFP fluorogenic substrate | AID 588621, 2011 | 360,000 compounds, 0.25% hits | inhibition, % at 20 µM;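 active = inhibition at 20 µM, scaled per plate between control wells, above about 37%, limit read from the data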;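 note: 0% = DMSO with enzyme and substrate and 100% = substrate only without enzyme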
# Target sequence (P54829 whole entry, looked up): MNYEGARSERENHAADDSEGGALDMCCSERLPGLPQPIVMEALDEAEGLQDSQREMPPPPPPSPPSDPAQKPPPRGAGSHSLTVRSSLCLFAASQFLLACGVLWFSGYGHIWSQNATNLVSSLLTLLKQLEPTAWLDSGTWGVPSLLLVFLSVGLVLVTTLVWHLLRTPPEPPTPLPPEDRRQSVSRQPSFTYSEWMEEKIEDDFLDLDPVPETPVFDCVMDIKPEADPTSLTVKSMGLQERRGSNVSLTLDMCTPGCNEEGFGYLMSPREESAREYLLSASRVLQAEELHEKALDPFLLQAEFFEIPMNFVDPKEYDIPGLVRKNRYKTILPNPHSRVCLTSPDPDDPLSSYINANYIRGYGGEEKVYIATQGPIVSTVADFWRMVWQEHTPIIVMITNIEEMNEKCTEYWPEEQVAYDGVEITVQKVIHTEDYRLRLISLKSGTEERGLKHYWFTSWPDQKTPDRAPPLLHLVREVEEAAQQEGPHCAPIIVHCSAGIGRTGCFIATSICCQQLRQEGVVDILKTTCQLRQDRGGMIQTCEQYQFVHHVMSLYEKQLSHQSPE
#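 Material: STEP (striatal-enriched tyrosine phosphatase) enzyme, cell-free | Medium: 50 mM Bis-Tris pH 6.0 with 2.5 mM DTT and 0.005% Tween 20 | Read-out: Percent inhibition scaled to no-enzyme and uninhibited-enzyme controls, plate-pattern corrected | Signal: Fluorescence read at 480 nm ex / 540 nm em | Times: 20 min reaction, room temperature, in the dark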
# Scp1 confirm = Scp-1 phosphatase inhibitors, retest, confirmation, biochemical, colorimetric, single concentration | inhibition, % at 20 µM | recombinant SCP-1 catalytic domain, phosphate release, malachite green absorbance | AID 540281, 2011 | 2,500 compounds, 61% hits | shares compounds with Scp-1 inhibitor;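 note: plate controls were DMSO with enzyme for no effect and buffer wells lacking enzyme for full effect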
# MG interference = colorimetric readout interference by compounds, confirmation, artefact control for Scp-1 inhibitor project, biochemical, single concentration | Colorimetric interference counterscreen, malachite green absorbance 630 nm | apparent inhibition (interference), % at 20 µM | shares compounds with Scp-1 inhibitor | 2,500 tested, under 10 active | AID 540313, 2011;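 note: compounds added after enzyme reaction finished so only phosphate colour detection is probed; plate controls were DMSO wells with completed Scp-1 reaction for no effect and substrate wells lacking enzyme for full effect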
# Scp1 DSF = Scp-1 binding by thermal shift, confirmation, orthogonal assay for Scp-1 inhibitor project, biophysical, differential scanning fluorimetry; AID 540329, 2011; shares compounds with Scp-1 inhibitor; Recombinant SCP1, Sypro Orange thermal shift Tm; 1,500 compounds, 25% hits; thermal shift relative to vanadate control, % at 40 µM;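 active = substances whose mean melting-temperature shift, as a percentage of the reference inhibitor's shift, reaches about 5.3%, limit read from the data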;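 note: 0% = Tm of DMSO wells and 100% = Tm with sodium orthovanadate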
# Numbers without * were called inactive; nt = not tested or not shown. Shown are actives, neighbours in structure and some others; about 2.6% of the full set was active somewhere.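 Rule for the calls, unless noted: active = inhibition of at least 30% at 20 µM; inactive = the rest.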
SMILES,Scp-1 inhibitor,rCAG binder,LMPTP inh,NadD block,STEP block,Scp1 confirm,MG interference,Scp1 DSF
C/C(N)=C(/C#N)C(=O)CSc1nc2cc(Cl)ccc2s1,5.4,15.0,2.1,1.3,-3.9,nt,nt,nt
COCCN1C(=O)c2oc3ccccc3c(=O)c2C1c1ccc(OC)c(OC)c1 (stereo not drawn),60.0*,1.7,-0.9,3.5,-2.4,43.7*,-5.4,-8.2
Cc1cc(C)c(-c2cc(NC(=O)COC(=O)c3ccc(C#N)cc3)n(-c3ccccc3)n2)cc1C,-5.6,14.9,3.8,15.5,1.1,nt,nt,nt
COc1ccc(S(=O)(=O)N2Cc3ccccc3CC2C(=O)O)cc1 (stereo not drawn),74.6*,7.6,0.4,3.1,3.9,64.5*,-15.1,0.5
Cc1cc(C)cc(N(CC(=O)NC2CCC(C)CC2)S(=O)(=O)c2ccc(C)c(C)c2)c1 (stereo not drawn),nt,1.0,nt,nt,nt,nt,nt,nt
COc1nc(-c2ccccc2)ccc1-c1noc(-c2ccco2)n1,98.7*,2.1,2.4,7.7,1.8,-5.6,-16.7,nt
CCc1ccccc1NC(=O)COc1ccc2oc(-c3ccc(OC)cc3)cc(=O)c2c1,73.6*,2.5,7.3,0.5,4.9,59.1*,-12.3,-13.0
O=c1c2ccccc2oc2nc(-c3ccco3)n(Cc3ccccc3)c(=O)c12,50.1*,3.1,2.1,7.2,1.5,55.7*,-0.8,-0.7
CCOc1ccc(C(=O)Nc2cccc(-c3nc4cccnc4o3)c2)cc1Cl,82.5*,nt,5.9,-4.8,2.5,10.0,-4.3,nt
CC(=O)Nc1ccc(S(=O)(=O)Nc2nc3ccccc3nc2N2CCCCCC2)cc1,-6.0,24.4,1.8,1.2,-2.9,nt,nt,nt
COC(=O)c1cc(-c2cccc(OCc3ccccc3)c2)c(=O)n2c1CCC2,nt,4.7,nt,nt,nt,nt,nt,nt
Cc1cccc[n+]1CC(=O)/C=C1\N(C)c2ccccc2C1(C)C,-4.6,-2.2,0.2,-0.3,-0.4,nt,nt,nt
O=C(O)c1ccc(COc2ccc3c4c(c(=O)oc3c2)CCC4)o1,50.1*,5.1,-2.0,-4.7,12.2,45.2*,-5.7,-4.3
Cc1ccc(O)c(Nc2ncnc3ccc([N+](=O)[O-])cc23)c1,-1.2,1.7,0.8,-0.3,-2.0,nt,nt,nt
O=C(Cc1ccc(Br)cc1)NNC(=O)Nc1ccc(Cl)cc1,63.4*,0.9,-0.4,-4.4,0.9,62.0*,-3.2,3.7
CCCCCN1CCCCC(NC(=O)c2c(F)cccc2F)C1=O (stereo not drawn),nt,-1.9,nt,nt,nt,nt,nt,nt
O=C(O)c1cc(N=Nc2c(O)[nH]c3ccc([N+](=O)[O-])cc23)ccc1Cl,8.3,3.9,-0.4,-2.8,2.2,nt,nt,nt
COc1ccc(C(=O)Nc2cc3c(oc2=O)CCCC3=O)cc1,57.1*,3.2,1.5,-5.5,1.1,43.7*,-6.2,-1.8
CCSc1nsc(NC(=O)Nc2ccccc2F)n1,-4.7,25.6,1.2,-2.7,-0.5,nt,nt,nt
O=C(N[C@@H](Cc1cccnc1)C(=O)N1CCC[C@H]1C(=O)NCCc1ccccc1Cl)C1CCCC1,nt,0.2,nt,nt,nt,nt,nt,nt
COCCN(C)Cc1nc(C(c2ccccc2)c2ccccc2)no1,-6.2,-6.8,-1.0,-0.2,0.4,nt,nt,nt
N#CCNC(=O)c1nn2c(C(F)(F)F)cc(-c3ccccc3)nc2c1Br,-9.1,0.4,0.0,-5.3,-0.3,nt,nt,nt
CCCCCCCCN1CCS(=O)(=O)N(Cc2ccc(C(F)(F)F)cc2)C(C(=O)OC)C1 (stereo not drawn),nt,4.2,nt,nt,nt,nt,nt,nt
O=C(N/N=C/c1cccc(Br)c1)c1ccc(Br)cc1,103.7*,-0.1,59.7*,-9.4,20.8,75.8*,-12.6,-6.8
CCOC(=O)[C@]12CCCC=C1N(CCCOC)C(=O)[C@@H]2CC(=O)NCc1ccc(C)o1,nt,-1.7,nt,nt,nt,nt,nt,nt
SMILES,Scp-1 inhibitor,rCAG binder,LMPTP inh,NadD block,STEP block,Scp1 confirm,MG interference,Scp1 DSF
Cc1cc(C)n2nc(C(=O)OCC(=O)c3ccccc3)nc2n1,72.9*,2.3,0.1,0.8,2.5,-9.9,-20.6,nt
O=C(O)c1ccc(COc2c(F)c(F)c(F)c(F)c2F)o1,56.8*,6.6,-1.4,-1.7,8.0,47.9*,-18.4,4.3
CC(=O)N1CCCN(C(=O)Cn2cnc3ccccc3c2=O)CC1,nt,0.5,nt,nt,nt,nt,nt,nt
CCOC(=O)c1c(NC(=O)COC(=O)c2cnccn2)sc(C(=O)NC)c1C,1.2,2.8,-0.5,-7.2,1.8,nt,nt,nt
CCOc1ccc(-c2nnn(CC(=O)NCc3ccccc3)n2)cc1,57.2*,0.3,1.8,-6.4,0.6,-9.0,-21.6,nt
COc1ccc(S[C@]2(C(=O)N(C)C)CC(=O)N(c3ccsc3)[C@@H]2c2ccc(OC)cc2)cc1,nt,1.7,nt,nt,nt,nt,nt,nt
COc1ccc(NC(=O)COC(=O)c2cc3c(s2)CCC3)cc1,56.7*,nt,19.0,-2.2,31.6,63.2*,-12.3,-1.6
O=C(O)CCCCCCCCCC(=O)c1cccs1,81.1*,2.8,0.6,-1.5,0.4,-3.8,-19.7,nt
Cc1ccc(-n2nc3c(c2NC(=O)c2c(-c4ccccc4Cl)noc2C)CSC3)cc1,-5.2,nt,nt,nt,nt,nt,nt,nt
COc1ccc(CN2CN3Cc4ccccc4C3CS2(=O)=O)cc1 (stereo not drawn),nt,6.1,nt,nt,nt,nt,nt,nt
O=C(Cn1cnc2sc(-c3ccccc3)cc2c1=O)NCc1ccccc1,83.5*,6.4,6.7,3.9,0.8,62.3*,-16.7,-28.1
Cc1cccc(OCCOCCN2CCOCC2)c1C,51.0*,-4.1,-0.2,2.6,1.6,-15.7,-13.4,nt
COc1ccc(CSc2nnc(SCC(=O)Nc3ccc(S(N)(=O)=O)cc3)s2)cc1,nt,14.2,nt,nt,nt,nt,nt,nt
